Experiments:
Homo sapiens [1] = species on record: Homo sapiens; assay: Selectivity ratio of IC50 for recombinant human PDE4A to IC50 for recombinant human PDE10A
Homo sapiens [2] = species on record: Homo sapiens; assay: Selectivity ratio of IC50 for recombinant human PDE3A to IC50 for recombinant human PDE10A
[3] = target: cAMP and cAMP-inhibited cGMP 3',5'-cyclic phosphodiesterase 10A (Homo sapiens, UniProt Q9Y233); assay: Inhibition of recombinant human PDE10A assessed as reduction of [3H]-cAMP hydrolysis preincubated for 5 mins followed by [3H]-cAMP addition measured after 20 mins by scintillation proximity assay
Method in brief: (§1)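 Recombinant human PDE with [3H]cAMP scintillation proximity assay. Enzyme used at a level within the linear range. Inhibitor (DMSO serial dilutions) plus enzyme held 5 min on ice, then [3H]cAMP added at 1/3 Km (1.48 kBq/mL), 20 min on ice (~30% turnover). Stopped with yttrium silicate SPA beads; settled 1.5 h at rt and counted. IC50 from one-site nonlinear fit, at least two independent runs, ± SD.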

Homo sapiens [4] = species on record: Homo sapiens; assay: Selectivity ratio of IC50 for recombinant human PDE3B to IC50 for recombinant human PDE10A
Homo sapiens [5] = species on record: Homo sapiens; assay: Selectivity ratio of IC50 for recombinant human PDE4B to IC50 for recombinant human PDE10A
[6] = target: cGMP-inhibited 3',5'-cyclic phosphodiesterase 3B (Homo sapiens, UniProt Q13370); assay: Inhibition of recombinant human PDE3B assessed as reduction of [3H]-cAMP hydrolysis preincubated for 5 mins followed by [3H]-cAMP addition measured after 20 mins by scintillation proximity assay; method in brief: as §1
[7] = target: 3',5'-cyclic-AMP phosphodiesterase 4B (Homo sapiens, UniProt Q07343); assay: Inhibition of recombinant human PDE4B assessed as reduction of [3H]-cAMP hydrolysis preincubated for 5 mins followed by [3H]-cAMP addition measured after 20 mins by scintillation proximity assay; method in brief: as §1
[8] = target: 3',5'-cyclic-AMP phosphodiesterase 4A (Homo sapiens, UniProt P27815); assay: Inhibition of recombinant human PDE4A assessed as reduction of [3H]-cAMP hydrolysis preincubated for 5 mins followed by [3H]-cAMP addition measured after 20 mins by scintillation proximity assay; method in brief: as §1
[9] = target: cGMP-inhibited 3',5'-cyclic phosphodiesterase 3A (Homo sapiens, UniProt Q14432); assay: Inhibition of recombinant human PDE3A assessed as reduction of [3H]-cAMP hydrolysis preincubated for 5 mins followed by [3H]-cAMP addition measured after 20 mins by scintillation proximity assay; method in brief: as §1
Chain of cGMP-inhibited 3',5'-cyclic phosphodiesterase 3A (Q14432 whole entry): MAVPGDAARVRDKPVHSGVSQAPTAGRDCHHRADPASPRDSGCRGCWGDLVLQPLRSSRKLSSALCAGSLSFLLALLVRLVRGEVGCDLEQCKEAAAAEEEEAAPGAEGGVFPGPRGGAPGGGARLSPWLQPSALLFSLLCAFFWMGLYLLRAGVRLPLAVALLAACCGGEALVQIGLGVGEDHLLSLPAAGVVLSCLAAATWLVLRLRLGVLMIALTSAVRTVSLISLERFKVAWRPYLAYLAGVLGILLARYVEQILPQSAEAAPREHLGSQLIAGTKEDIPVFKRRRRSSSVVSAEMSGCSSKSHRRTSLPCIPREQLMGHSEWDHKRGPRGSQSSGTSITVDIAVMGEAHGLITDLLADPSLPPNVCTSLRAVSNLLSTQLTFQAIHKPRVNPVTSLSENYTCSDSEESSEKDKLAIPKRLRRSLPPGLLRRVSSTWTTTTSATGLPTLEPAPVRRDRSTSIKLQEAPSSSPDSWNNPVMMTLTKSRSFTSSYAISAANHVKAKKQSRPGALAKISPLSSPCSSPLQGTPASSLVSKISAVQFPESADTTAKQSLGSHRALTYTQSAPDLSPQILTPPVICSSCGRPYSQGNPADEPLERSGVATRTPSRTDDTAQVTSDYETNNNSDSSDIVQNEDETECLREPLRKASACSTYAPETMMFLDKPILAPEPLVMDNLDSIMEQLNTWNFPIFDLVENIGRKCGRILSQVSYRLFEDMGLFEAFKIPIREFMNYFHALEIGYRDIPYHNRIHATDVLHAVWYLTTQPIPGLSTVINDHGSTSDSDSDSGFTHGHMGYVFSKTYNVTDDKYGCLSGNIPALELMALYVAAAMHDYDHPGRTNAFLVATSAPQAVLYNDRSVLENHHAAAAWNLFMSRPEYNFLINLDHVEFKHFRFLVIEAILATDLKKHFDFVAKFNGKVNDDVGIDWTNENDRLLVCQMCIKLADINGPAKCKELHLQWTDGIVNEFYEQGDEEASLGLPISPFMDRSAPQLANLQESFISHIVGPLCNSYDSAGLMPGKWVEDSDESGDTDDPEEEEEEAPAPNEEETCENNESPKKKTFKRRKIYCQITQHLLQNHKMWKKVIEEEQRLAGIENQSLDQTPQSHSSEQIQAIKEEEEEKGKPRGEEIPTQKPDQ

Chain of cGMP-inhibited 3',5'-cyclic phosphodiesterase 3B (Q13370 whole entry): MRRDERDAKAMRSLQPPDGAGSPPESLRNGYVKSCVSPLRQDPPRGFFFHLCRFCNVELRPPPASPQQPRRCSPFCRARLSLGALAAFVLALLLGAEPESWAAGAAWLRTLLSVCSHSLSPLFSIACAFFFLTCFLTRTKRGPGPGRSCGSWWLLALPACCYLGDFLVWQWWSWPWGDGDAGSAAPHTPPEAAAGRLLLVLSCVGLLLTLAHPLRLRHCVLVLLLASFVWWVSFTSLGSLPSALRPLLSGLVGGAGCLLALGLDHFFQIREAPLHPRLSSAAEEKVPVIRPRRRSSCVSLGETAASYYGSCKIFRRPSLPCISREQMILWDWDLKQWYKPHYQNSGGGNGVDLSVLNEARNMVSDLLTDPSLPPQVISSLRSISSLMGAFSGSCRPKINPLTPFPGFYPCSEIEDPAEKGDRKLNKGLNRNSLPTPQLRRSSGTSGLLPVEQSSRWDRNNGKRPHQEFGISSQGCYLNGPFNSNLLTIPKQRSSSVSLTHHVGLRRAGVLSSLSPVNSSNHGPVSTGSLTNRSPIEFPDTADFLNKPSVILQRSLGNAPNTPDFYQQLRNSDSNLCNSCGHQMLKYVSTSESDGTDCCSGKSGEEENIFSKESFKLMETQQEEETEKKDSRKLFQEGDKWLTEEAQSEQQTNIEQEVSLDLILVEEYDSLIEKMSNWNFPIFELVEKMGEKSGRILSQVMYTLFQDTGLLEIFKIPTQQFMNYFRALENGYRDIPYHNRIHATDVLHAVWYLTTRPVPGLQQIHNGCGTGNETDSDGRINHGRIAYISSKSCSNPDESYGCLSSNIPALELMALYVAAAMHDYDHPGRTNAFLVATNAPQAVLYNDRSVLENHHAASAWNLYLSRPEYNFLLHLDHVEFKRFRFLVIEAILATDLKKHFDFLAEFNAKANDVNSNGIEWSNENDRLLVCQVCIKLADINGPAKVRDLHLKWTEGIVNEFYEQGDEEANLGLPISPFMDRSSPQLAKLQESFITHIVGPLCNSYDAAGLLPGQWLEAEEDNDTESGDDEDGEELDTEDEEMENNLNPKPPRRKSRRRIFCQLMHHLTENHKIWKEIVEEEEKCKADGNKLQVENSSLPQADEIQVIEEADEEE
Chain of 3',5'-cyclic-AMP phosphodiesterase 4A (P27815 whole entry): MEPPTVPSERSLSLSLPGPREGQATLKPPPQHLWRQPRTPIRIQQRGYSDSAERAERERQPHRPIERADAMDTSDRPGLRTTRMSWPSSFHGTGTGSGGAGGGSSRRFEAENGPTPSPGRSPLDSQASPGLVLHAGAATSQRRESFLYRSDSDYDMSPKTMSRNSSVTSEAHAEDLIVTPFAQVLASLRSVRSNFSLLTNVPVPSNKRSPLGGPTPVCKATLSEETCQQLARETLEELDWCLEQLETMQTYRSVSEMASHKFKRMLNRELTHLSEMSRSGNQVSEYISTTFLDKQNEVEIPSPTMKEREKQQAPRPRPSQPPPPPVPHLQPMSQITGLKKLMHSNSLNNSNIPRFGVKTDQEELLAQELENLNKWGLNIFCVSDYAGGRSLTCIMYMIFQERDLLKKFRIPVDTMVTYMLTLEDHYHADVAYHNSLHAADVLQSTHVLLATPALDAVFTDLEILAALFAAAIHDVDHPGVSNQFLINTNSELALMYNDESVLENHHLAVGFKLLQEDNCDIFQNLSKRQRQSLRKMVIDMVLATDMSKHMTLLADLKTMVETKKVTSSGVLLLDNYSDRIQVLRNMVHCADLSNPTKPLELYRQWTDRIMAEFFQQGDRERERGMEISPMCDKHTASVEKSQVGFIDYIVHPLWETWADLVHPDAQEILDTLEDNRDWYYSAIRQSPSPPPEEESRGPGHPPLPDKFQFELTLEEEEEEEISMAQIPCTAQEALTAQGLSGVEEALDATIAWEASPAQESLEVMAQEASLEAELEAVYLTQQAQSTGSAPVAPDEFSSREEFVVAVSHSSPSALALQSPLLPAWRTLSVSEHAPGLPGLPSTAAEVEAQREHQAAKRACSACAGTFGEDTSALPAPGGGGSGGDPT
Chain of cAMP and cAMP-inhibited cGMP 3',5'-cyclic phosphodiesterase 10A (Q9Y233 whole entry): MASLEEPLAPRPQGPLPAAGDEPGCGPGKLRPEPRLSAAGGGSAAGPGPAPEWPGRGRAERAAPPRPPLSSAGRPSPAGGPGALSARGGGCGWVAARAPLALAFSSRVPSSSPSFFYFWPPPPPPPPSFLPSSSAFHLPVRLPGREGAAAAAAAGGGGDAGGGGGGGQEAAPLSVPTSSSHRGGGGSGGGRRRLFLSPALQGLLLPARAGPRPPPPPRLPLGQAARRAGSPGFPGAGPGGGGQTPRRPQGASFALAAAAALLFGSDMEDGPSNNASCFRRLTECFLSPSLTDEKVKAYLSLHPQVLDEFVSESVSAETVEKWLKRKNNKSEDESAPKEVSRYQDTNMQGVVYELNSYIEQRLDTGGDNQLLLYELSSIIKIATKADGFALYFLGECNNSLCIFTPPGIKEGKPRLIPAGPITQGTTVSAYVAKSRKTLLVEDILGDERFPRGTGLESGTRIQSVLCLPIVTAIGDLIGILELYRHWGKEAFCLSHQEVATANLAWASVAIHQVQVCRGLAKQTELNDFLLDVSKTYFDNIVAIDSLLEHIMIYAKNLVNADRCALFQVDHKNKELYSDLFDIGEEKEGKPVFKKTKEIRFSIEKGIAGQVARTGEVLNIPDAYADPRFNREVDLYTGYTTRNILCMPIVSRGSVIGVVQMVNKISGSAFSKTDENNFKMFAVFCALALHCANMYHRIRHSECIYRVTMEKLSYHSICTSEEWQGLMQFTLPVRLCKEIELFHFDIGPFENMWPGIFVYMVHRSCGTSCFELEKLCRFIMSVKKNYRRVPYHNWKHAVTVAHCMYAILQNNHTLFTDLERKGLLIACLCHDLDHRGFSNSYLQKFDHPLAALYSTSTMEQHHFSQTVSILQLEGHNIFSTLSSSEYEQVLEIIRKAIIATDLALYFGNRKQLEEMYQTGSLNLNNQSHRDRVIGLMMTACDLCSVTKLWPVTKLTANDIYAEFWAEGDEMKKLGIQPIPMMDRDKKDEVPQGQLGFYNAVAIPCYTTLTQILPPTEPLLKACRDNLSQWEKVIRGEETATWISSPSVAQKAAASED
Chain of 3',5'-cyclic-AMP phosphodiesterase 4B (Q07343 whole entry): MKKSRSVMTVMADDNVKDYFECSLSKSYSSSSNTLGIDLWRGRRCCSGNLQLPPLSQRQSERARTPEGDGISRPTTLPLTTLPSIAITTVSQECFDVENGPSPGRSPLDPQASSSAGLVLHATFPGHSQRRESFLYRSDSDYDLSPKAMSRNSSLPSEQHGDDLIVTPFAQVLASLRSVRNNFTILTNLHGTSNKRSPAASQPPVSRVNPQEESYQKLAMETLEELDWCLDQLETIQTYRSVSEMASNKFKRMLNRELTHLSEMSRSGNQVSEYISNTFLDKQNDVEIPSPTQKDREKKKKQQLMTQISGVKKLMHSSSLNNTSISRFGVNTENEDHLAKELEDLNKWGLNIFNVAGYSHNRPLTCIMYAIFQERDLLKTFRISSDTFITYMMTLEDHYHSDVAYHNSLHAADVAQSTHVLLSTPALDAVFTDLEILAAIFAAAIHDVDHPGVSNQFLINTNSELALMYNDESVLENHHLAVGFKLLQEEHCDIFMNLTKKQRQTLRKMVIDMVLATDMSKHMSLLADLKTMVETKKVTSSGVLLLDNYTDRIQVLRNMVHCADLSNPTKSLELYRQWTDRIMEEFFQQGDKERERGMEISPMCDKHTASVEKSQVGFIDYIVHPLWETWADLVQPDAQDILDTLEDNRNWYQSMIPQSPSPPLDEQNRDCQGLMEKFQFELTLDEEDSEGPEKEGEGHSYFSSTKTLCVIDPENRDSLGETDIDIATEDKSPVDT

| Ratio IC50 (Homo sapiens [1]) | Ratio IC50 (Homo sapiens [2]) | IC50 [3] [µM] | Ratio IC50 (Homo sapiens [4]) | Ratio IC50 (Homo sapiens [5]) | IC50 [6] [µM] | IC50 [7] [µM] | IC50 [8] [µM] | IC50 [9] [µM] | Structure (SMILES) |
| --- | --- | --- | --- | --- | --- | --- | --- | --- | --- |
| > 210 | > 210 | > 0.076 | > 210 | > 210 |  |  |  |  | Cn1cc(-c2ccncc2)c(-c2ccc(OCc3ccc4cc(CF)ccc4n3)cc2)n1 |
| > 210 | > 210 | 0.00068 | > 210 | > 210 | 5.68 | 3.8 | 4.09 | 7.71 | Cn1cc(-c2ccncc2)c(-c2ccc(OCc3cc(CF)c4ccccc4n3)cc2)n1 |
| > 210 | > 210 | 0.0018 | > 210 | > 210 | 19.1 | 0.38 | 0.46 | 21.9 | Cn1cc(-c2ccncc2)c(-c2ccc(OCc3cc(CCCF)c4ccccc4n3)cc2)n1 |
| > 210 | > 210 | 0.00047 | > 210 | > 210 | 51.8 | 7.31 | 8.36 | 62.2 | Cn1ncc(-c2ccncc2)c1-c1ccc(OCc2cc(OCCOCCOCCF)c3ccccc3n2)cc1 |
| > 210 | > 210 | 0.00026 | > 210 | > 210 | 19.9 | 1.04 | 1.76 | 25.9 | Cn1cc(-c2ccncc2)c(-c2ccc(OCc3nc4ccccc4cc3OCCF)cc2)n1 |
| > 210 | > 210 | 0.00037 | > 210 | > 210 | 38.3 | 1.59 | 12.4 | 78.8 | Cn1ncc(-c2ccncc2)c1-c1ccc(OCc2cc(NCCF)c3ccccc3n2)cc1 |
| > 210 | > 210 | 0.00071 | > 210 | > 210 | 103 | 6.42 | 8.35 | 199 | Cn1cc(-c2ccncc2)c(-c2ccc(OCc3cc(F)c4ccccc4n3)cc2)n1 |
| > 210 | > 210 | 0.00112 | > 210 | > 210 | > 1000 | 4.24 | 4.77 | 306 | Cn1ncc(-c2ccncc2)c1-c1ccc(OCc2cc(COCCF)c3ccccc3n2)cc1 |
| > 210 | > 210 | 0.00498 | > 210 | > 210 | 16.2 | 0.9 | 1.86 | 0.81 | Cn1ncc(-c2ccncc2)c1-c1ccc(OCc2cc(-n3cc(CCF)nn3)c3ccccc3n2)cc1 |
| > 210 | > 210 | 0.00116 | > 210 | > 210 | 5.61 | 1.02 | 3.72 | 3.77 | Cn1ncc(-c2ccncc2)c1-c1ccc(OCc2cc(OCCF)c3ccccc3n2)cc1 |
| > 210 | > 210 | 0.00029 | > 210 | > 210 | 23.9 | 2.55 | 2.33 | 38.5 | Cn1cc(-c2ccncc2)c(-c2ccc(OCc3ccc4cc(F)ccc4n3)cc2)n1 |
| > 210 | > 210 | 0.00307 | > 210 | > 210 | 3.56 | 18.3 | 1.57 | 4.51 | Cn1cc(-c2ccncc2)c(-c2ccc(OCc3cc(-n4cc(CCF)nn4)c4ccccc4n3)cc2)n1 |
| > 210 | > 210 | 0.00032 | > 210 | > 210 | 7.76 | 1.77 | 1.01 | 29.5 | Cn1cc(-c2ccncc2)c(-c2ccc(OCc3cc(OCCF)c4ccccc4n3)cc2)n1 |
| > 210 | > 210 | 0.0335 | > 210 | > 210 |  |  |  |  | Cn1cc(-c2ccncc2)c(-c2ccc(OCc3ccc4cc(OCCF)ccc4n3)cc2)n1 |
| > 210 | > 210 | 0.0003 | > 210 | > 210 | 28.1 | 1.73 | 15 | 58.7 | Cn1ncc(-c2ccncc2)c1-c1ccc(OCc2cc(OCCOCCOCCOCCF)c3ccccc3n2)cc1 |
| > 210 | > 210 | 0.00027 | > 210 | > 210 | 16.2 | 0.9 | 1.44 | 22.9 | Cn1cc(-c2ccncc2)c(-c2ccc(OCc3cc(OCCOCCF)c4ccccc4n3)cc2)n1 |
| > 210 | > 210 | 0.00052 | > 210 | > 210 | 3.48 | 4.8 | 5.97 | 3.74 | Cn1cc(-c2ccncc2)c(-c2ccc(OCc3cc(NCCF)c4ccccc4n3)cc2)n1 |
| > 210 | > 210 | 0.00033 | > 210 | > 210 | 29.6 | 10.3 | 9.89 | 144 | Cn1cc(-c2ccncc2)c(-c2ccc(OCc3cc(OCCOCCOCCOCCF)c4ccccc4n3)cc2)n1 |
| > 210 | > 210 | 0.00065 | > 210 | > 210 | 4.55 | 1.77 | 2.22 | 4.07 | Cn1cc(-c2ccncc2)c(-c2ccc(OCc3cc(COCCF)c4ccccc4n3)cc2)n1 |
| > 210 | > 210 | 0.00036 | > 210 | > 210 | 50.1 | 11.6 | 12.3 | 66.4 | Cn1ncc(-c2ccncc2)c1-c1ccc(OCc2cc(OCCOCCF)c3ccccc3n2)cc1 |
| > 210 | > 210 | 0.00076 | > 210 | > 210 | 151 | 0.76 | 9.73 | 111 | Cn1ncc(-c2ccncc2)c1-c1ccc(OCc2ccc3cc(F)ccc3n2)cc1 |
| > 210 | > 210 | 0.00024 | > 210 | > 210 | 61.9 | 1.58 | 1.57 | 116 | Cn1cc(-c2ccncc2)c(-c2ccc(OCc3cc(OCCOCCOCCF)c4ccccc4n3)cc2)n1 |

Reference: ChEMBL document CHEMBL3627597, “Synthesis of Fluorine-Containing Phosphodiesterase 10A (PDE10A) Inhibitors and the In Vivo Evaluation of F-18 Labeled PDE10A PET Tracers in Rodent and Nonhuman Primate” (J Med Chem, 2015)
